Drawing on ChEMBL document CHEMBL3085642, “Synthesis and evaluation of novel 4-nitropyrrole-based 1,3,4-oxadiazole derivatives as antimicrobial and anti-tubercular agents” (Eur J Med Chem, 2013), this text covers MIC, Ratio and IC50 for one compound.

≈ marks a conversion by molar mass, not a printed value.

Assay [1] relates to Candida albicans. As to the kind of experiment: Antifungal activity against Candida albicans after 48 hrs by two fold agar dilution method. Format: functional. The procedure, abridged: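 Two-fold serial dilutions in DMSO were tested against C. albicans by agar dilution. Cultures were incubated for 48 h at 35 °C and growth was monitored. MIC was taken as the lowest concentration (highest dilution) that arrested fungal growth.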
A general note: In agar dilution the substance is mixed into plates at graded concentrations.

The test system of a further assay is Klebsiella pneumoniae. Description: Antibacterial activity against Klebsiella pneumoniae by two fold broth dilution method. Format: functional. A general note: Dilution methods test growth across graded concentrations, often in twofold steps.
Assay [2] deals with Bacillus spizizenii. Description: Ratio of ciprofloxacin MIC to compound MIC against Bacillus subtilis ATCC 6633. Format: functional.
Assay [3] relates to Bacillus spizizenii. Description: Antibacterial activity against Bacillus subtilis ATCC 6633 by two fold broth dilution method. Format: functional.
In assay [4] the test system is Candida albicans. Description: Ratio of ampotericin-B MIC to compound MIC against Candida albicans. Format: functional.
Assay [5] relates to Staphylococcus aureus. As to the kind of experiment: Antibacterial activity against methicillin-resistant Staphylococcus aureus ATCC 43866 by broth dilution method. Format: functional.
Assay [6] deals with Staphylococcus aureus. As to the kind of experiment: Antibacterial activity against Staphylococcus aureus ATCC 25923 by two fold broth dilution method. Format: functional.
Assay [7] relates to Staphylococcus aureus. Description: Antibacterial activity against methicillin-susceptible Staphylococcus aureus ATCC 35556 by broth dilution method. Format: functional.
Assay [8] concerns Staphylococcus aureus. Description: Ratio of ciprofloxacin MIC to compound MIC against methicillin-susceptible Staphylococcus aureus ATCC 35556. Format: functional.
The test system of assay [9] is Staphylococcus aureus. Description: Ratio of ciprofloxacin MIC to compound MIC against methicillin-resistant Staphylococcus aureus ATCC 43866. Format: functional.
The subject of assay [10] is Mycobacterium tuberculosis. Description: Antitubercular activity against Mycobacterium tuberculosis H37Rv after 7 days by resazurin microtitre assay. Format: functional. As to conditions: 168 h.
The next assay deals with Vero. Description: Cytotoxicity against african green monkey Vero cells after 72 hrs by MTT assay. The conditions noted are these: Chlorocebus sabaeus. Format: cell-based. A digest of the protocol:
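Vero cells were exposed to compounds for 72 h. Viability was measured by cellular conversion of MTT into formazan (non-radioactive proliferation assay), and the cytotoxic concentration was reported as IC50.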
Background: Formazan colour is commonly taken as a measure of viable cells.

The subject of a further assay is Escherichia coli. Description: Antibacterial activity against Escherichia coli ATCC 25922 by two fold broth dilution method. Format: functional.
Assay [11] relates to Staphylococcus aureus. Description: Ratio of ciprofloxacin MIC to compound MIC against Staphylococcus aureus ATCC 25923. Format: functional.

As usually defined, the MIC is the smallest concentration in the dilution series that meets the test's criterion for growth inhibition. For orientation: IC50 means the point on the concentration scale where inhibition reaches its midpoint. As for `Cn1cc([N+](=O)[O-])cc1-c1nnc(-c2ccc[nH]2)o1`, the MIC against Candida albicans [1] worked out at 0.78 µg/mL (≈ 3.01 µM); in the assay with Klebsiella pneumoniae, 12.5 µg/mL (≈ 48.2 µM); against Bacillus spizizenii [3], 0.78 µg/mL (≈ 3.01 µM); in the assay on Staphylococcus aureus [5] it was 0.78 µg/mL (≈ 3.01 µM); in the assay with Staphylococcus aureus [6], 0.39 µg/mL (≈ 1.5 µM); in the assay on Staphylococcus aureus [7], 0.39 µg/mL (≈ 1.5 µM). Also, the figures for the minimal inhibitory concentration (MIC) (in [10]; against Escherichia coli) were 29.3 µg/mL (≈ 113 µM) and 1.56 µg/mL (≈ 6.02 µM), respectively. The Ratio in the assay on Bacillus spizizenii [2] turned out to be 2; in the assay on Candida albicans [4] it was 3; in the assay with Staphylococcus aureus [8] it was 2; with Staphylococcus aureus [9], 2; with Staphylococcus aureus [11] it was 3. The IC50 with Vero was determined as 208 µM.
